Assay results from ChEMBL document CHEMBL3272089, “Synthesis and antitumor activity of dihydro-5-azacytidine, a hydrolytically stable analogue of 5-azacytidine” (J Med Chem, 1977).
Active and inactive are the calls of the source. No cut-off for these calls is given here.

Key:
L1210 [1] = test: Antitumor activity against mouse L1210 cells allografted in ip dosed mouse assessed as increase in life span at MNTD administered qd from day 1 to day 9 post tumor implantation relative to control; format: functional
Summary of the method: (§1)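 L1210 implanted ip in mice. Compound given ip in 0.9% saline on the listed schedule across a dose-response range. % ILS reported at the highest nontoxic dose, or at the dose giving maximal ILS for active compounds. Test minus control body-weight change on day 5 at the highest nontoxic dose.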

L1210 [2] = test: Antitumor activity against mouse L1210 cells allografted in ip dosed mouse assessed as change in body weight at MNTD administered qd from day 1 to day 9 post tumor implantation measured on day 5 relative to control; format: functional
Summary of the method: (§2)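 Doses were given ip in 0.9% saline after ip L1210 implantation, as a dose–response series. The reading is the difference in average body weight change (g) between test (T) and control (C) groups, measured on day 5 at the highest nontoxic dose tested.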

L1210 [3] = test: Antitumor activity against mouse L1210 cells allografted in ip dosed mouse assessed as increase in life span at MNTD administered qd on day 1, 5 and 9 post tumor implantation relative to control; format: functional; summary of the method: as §1
L1210 [4] = test: Antitumor activity against mouse L1210 cells allografted in ip dosed mouse assessed as change in body weight at MNTD administered qd on day 1, 5 and 9 post tumor implantation measured on day 5 relative to control; format: functional; summary of the method: as §2
L1210 [5] = test: Cytotoxicity against mouse L1210 cells assessed as cessation of growth; format: functional, cell-based
L1210 [6] = test: Cytotoxicity against mouse L1210 cells assessed as cessation of growth in presence of cytidine; format: functional, cell-based
L1210 [7] = test: Cytotoxicity against mouse L1210 cells assessed as cessation of growth in presence of uridine; format: functional, cell-based

Row | SMILES | ILS (L1210 [3]) [%] | Activity (L1210 [4]) [g] | further results
1 | NC1=NC(=O)N([C@@H]2O[C@H](CO)[C@@H](O)[C@H]2O)CN1 [listing 1 of 2 here] |  |  | ILS (L1210 [1]): 86%; Activity (L1210 [2]): -3.2 g
2 | NC1=NC(=O)N([C@@H]2O[C@H](CO)[C@H]3O[B-]4(O[C@H]32)O[C@@H]2[C@H](O4)[C@@H](CO)O[C@H]2N2CNC(N)=NC2=O)CN1.[Na+] (stereo partly specified) | 80 | -1.5 | 
3 | NC1=NC(=O)N([C@@H]2O[C@H](CO)[C@@H](O)[C@H]2O)CN1 [listing 2 of 2 here] |  |  | Activity (L1210 [5]): Active; Activity (L1210 [6]): inactive; Activity (L1210 [7]): inactive
4 | Cl.NC1=NC(=O)NCN1 | 0 | 1 | 
5 | NC(N)=NC(=O)N[C@@H]1O[C@H](CO)[C@@H](O)[C@H]1O | 0 | -2.2 | 
